Measurements taken from ChEMBL document CHEMBL4219071, “New histone demethylase LSD1 inhibitor selectively targets teratocarcinoma and embryonic carcinoma cells” (Bioorg Med Chem, 2018).
The source made the active and inactive calls. The rule behind the calls is not given here.

What was measured:
[1] = test system: F9; assay: Cytotoxicity against mouse F9 cells at 2 uM after 16 to 30 hrs hrs by microscopic analysis; type: functional, cell-based
In short: (§1)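 Actively growing (30–50% confluent) cells were given a single 2 μM dose, with DMSO as the vehicle control, for 16 h. They were imaged by microscopy with a 10×10 lens. Triplicate dishes (technical repeats) were trypsinised, diluted and blindly counted on a hemacytometer, averaging the four corner squares to give cells per dish. Treated and control means were compared by two-tailed t-test.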

[2] = test system: PA-1; assay: Cytotoxicity against human PA1 cells at 2 uM after 16 to 30 hrs hrs by microscopic analysis; type: functional, cell-based; in short: as §1
[3] = test system: HCT-116; assay: Cytotoxicity against human HCT116 cells at 2 uM after 16 to 30 hrs hrs by microscopic analysis; type: functional, cell-based; in short: as §1
[4] = test system: HCT-116; assay: Effect on H3K4me3 levels in human HCT116 cells at 20 uM after 16 hrs by Western blot analysis; type: functional, cell-based
In short: (§2)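 HCT116 or PA-1 cells exposed 16 h to a range of concentrations. Total histones extracted. Mono-, di- and trimethylated H3K4 and total histone H3 detected by Western blot with specific antibodies and quantified.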

[5] = target: Lysine-specific histone demethylase 1A (Homo sapiens) (UniProt O60341); assay: Inhibition of LSD1 in human PA1 cells assessed as increase in H3K4me1 levels at 20 uM after 16 hrs by Western blot analysis; type: cell-based
In short: (§3)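 Actively growing HCT116 or PA-1 cells were treated with CBB3001 or DMSO vehicle for 16 hours. Total histones were extracted, and mono-, di- and trimethylated H3K4 and total histone H3 were probed by Western blot with specific antibodies and quantified. Treatments were run in technical triplicate.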

[6] = target: Lysine-specific histone demethylase 1A (Homo sapiens) (UniProt O60341); assay: Inhibition of LSD1 in human PA1 cells assessed as downregulation of SOX2 protein at 10 to 40 uM after 16 hrs by Western blot analysis
[7] = test system: HCT-116; assay: Cytotoxicity against human HCT116 cells assessed as cell growth inhibition at >40 uM after 16 hrs by microscopic analysis; type: functional, cell-based
In short: (§4)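 Actively growing HCT116 or PA-1 cells (30–50% confluent), DMSO vehicle control, exposed 16 h over a range of concentrations. Cells imaged by microscope (10×10 lens). Triplicate dishes trypsinized, diluted, spotted blind on a hemacytometer, four corners counted for mean cells per dish. Treated vs control compared by two-tailed t-test. Three independent experiments.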

[8] = target: Lysine-specific histone demethylase 1A (Homo sapiens) (UniProt O60341); assay: Inhibition of LSD1 in human PA1 cells assessed as downregulation of SOX2 protein expression at 20 to 40 uM after 16 hrs by Western blot analysis; type: cell-based
In short: (§5)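 PA-1 cells in log-phase growth were exposed to CBB3001 for 16 hours and lysed directly in buffer containing 0.5% SDS. Equalized lysates were Western blotted for SOX2, OCT4, LSD1, H3K4me1/2/3 and histone H3 using specific antibodies, with band quantification.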

[9] = test system: PA-1; assay: Cytotoxicity against human PA1 cells assessed as cell growth inhibition at 5 to 20 uM after 12 to 16 hrs by microscopic analysis; type: functional, cell-based; in short: as §4
[10] = test system: NIH3T3; assay: Growth inhibition of mouse NIH/3T3 cells at 20 to 40 uM after 30 hrs by microscopic analysis; type: cell-based; conditions: nih3t3, 30 h
In short: (§6)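 F9 or NIH3T3 cells in active growth, exposed 30 h to a range of concentrations with DMSO controls, then imaged by microscope. Triplicate dishes trypsinized and counted blind on a hemacytometer (four corners, mean cells per dish). Control vs treated compared by two-tailed equal-variance t-test.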

[11] = target: Lysine-specific histone demethylase 1A (Homo sapiens) (UniProt O60341); assay: Inhibition of LSD1 in human HCT116 cells assessed as increase in H3K4me2 levels at 20 uM after 16 hrs by Western blot analysis; type: cell-based; in short: as §3
[12] = target: Lysine-specific histone demethylase 1A (Homo sapiens) (UniProt O60341); assay: Inhibition of LSD1 in human PA1 cells assessed as downregulation of OCT4 protein at 10 to 40 uM after 16 hrs by Western blot analysis
[13] = target: Lysine-specific histone demethylase 1A (Homo sapiens) (UniProt O60341); assay: Inhibition of LSD1 in human HCT116 cells assessed as increase in H3K4me1 levels at 20 uM after 16 hrs by Western blot analysis; type: cell-based; in short: as §3
[14] = target: Lysine-specific histone demethylase 1A (Mus musculus) (UniProt Q6ZQ88); assay: Inhibition of LSD1 in mouse F9 cells assessed as downregulation of SOX2 protein at 20 to 40 uM by Western blot analysis; type: cell-based
In short: (§7)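 F9 cells exposed 30 h to a range of concentrations, then lysed directly in 0.5% SDS lysis buffer with protein loads equalized. SOX2 and OCT4 detected by Western blot, actin as loading control, bands quantified.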

[15] = target: Lysine-specific histone demethylase 1A (Mus musculus) (UniProt Q6ZQ88); assay: Inhibition of LSD1 in mouse F9 cells assessed as downregulation of OCT4 protein at 20 to 40 uM by Western blot analysis; type: cell-based; in short: as §7
[16] = target: Lysine-specific histone demethylase 1A (Homo sapiens) (UniProt O60341); assay: Inhibition of LSD1 in human PA1 cells assessed as increase in H3K4me2 levels at 20 uM after 16 hrs by Western blot analysis; type: cell-based; in short: as §3
[17] = target: Lysine-specific histone demethylase 1A (Homo sapiens) (UniProt O60341); assay: Inhibition of LSD1 in human PA1 cells assessed as downregulation of OCT4 protein expression at 20 uM after 16 hrs by Western blot analysis; type: cell-based; in short: as §5
[18] = test system: F9; assay: Growth inhibition of mouse F9 cells at 20 to 40 uM after 30 hrs by microscopic analysis; type: functional, cell-based; in short: as §6
[19] = test system: PA-1; assay: Effect on H3K4me3 levels in human PA1 cells at 20 uM after 16 hrs by Western blot analysis; type: functional, cell-based; in short: as §2
[20] = test system: PA-1; assay: Reversible growth inhibitory activity of human PA1 cells at 20 to 40 uM preincubated for 24 hrs followed by 24 hrs recovery by microscopic analysis; type: functional, cell-based
In short: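 PA-1 cells in active growth, exposed 24 h to a range of concentrations. Compound removed, cells washed extensively and regrown 24 h in fresh medium without compound. Cells imaged, then triplicate dishes trypsinized and counted blind on a hemacytometer (four corners). Three independent experiments.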

Row | SMILES | Activity [1] | Activity [2] | Activity [3] | Activity [4] | inhibition [5] | inhibition [6] | growth inhibition (GI) [7] | inhibition [8] | growth inhibition (GI) [9] | growth inhibition (GI) [10] | inhibition [11] | inhibition [12] | inhibition [13] | inhibition [14] | inhibition [15] | inhibition [16] | inhibition [17] | growth inhibition (GI) [18] | Activity [19] | growth inhibition (GI) [20]
1 | N[C@H]1CC[C@H](N[C@@H]2C[C@H]2c2ccccc2)CC1 | Active | Active | Active |  |  |  |  |  |  |  |  |  |  |  |  |  |  |  |  | 
2 | CC(C)(C)OC(=O)N[C@@H]1C[C@H]1c1ccc(OC(=O)OC(C)(C)C)cc1 |  |  |  | inactive | Active | Active | inactive | Active | Active | Non-Toxic | Active | Active | Active | Active | Active | Active | Active | Active | inactive | inactive
